Hits are enriched below; roughly 2.4% of the tested compounds scored in any of these assays.
NPY Y2 blocker: blocks the human neuropeptide Y Y2 receptor; 0.99% of 140,000 active; NPY-Y2 expressing cells, antagonist mode; AID 793; inhibition, % at 2.7 µM; in the data active means inhibition above about 17%;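 further: 0% = vehicle with agonist challenge and 100% = reference antagonist with challenge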
NPY-Y1 PAM-ag: potentiators or agonists of human neuropeptide Y receptor Y1; NPY-Y1 expressing cells, potentiator/agonist activation; activation, % at 3.6 µM; 0.37% of 220,000 active; in the data active means activation above about 33%, passing the limit was not always enough;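 further: cells stimulated with NPY at EC10 then isoproterenol at EC100; 0% = low agonist plus stimulus and 100% = saturating agonist plus stimulus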
Target sequence (P25929 whole entry, looked up): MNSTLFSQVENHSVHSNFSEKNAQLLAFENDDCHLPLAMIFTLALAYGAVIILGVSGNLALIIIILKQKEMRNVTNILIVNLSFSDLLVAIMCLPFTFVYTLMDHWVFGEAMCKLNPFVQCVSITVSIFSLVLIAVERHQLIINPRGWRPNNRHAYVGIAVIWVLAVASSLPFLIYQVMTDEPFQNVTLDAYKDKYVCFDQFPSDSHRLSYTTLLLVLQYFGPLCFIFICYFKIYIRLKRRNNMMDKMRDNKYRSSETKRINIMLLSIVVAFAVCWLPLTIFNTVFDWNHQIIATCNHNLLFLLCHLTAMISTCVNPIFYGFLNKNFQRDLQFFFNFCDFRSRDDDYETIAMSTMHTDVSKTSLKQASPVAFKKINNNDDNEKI
S1P4 antag: human S1P4 receptor antagonism. inhibition, % at 4.98 µM. S1P4-expressing cells, antagonist mode, reporter read-out. O95977. AID 1510. 0.26% of 220,000 active; in the data active means inhibition above about 29%;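 further: 0% = wells stimulated with agonist and 100% = vehicle wells without agonist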
S1P4 agonist: agonists of human S1P4 receptor; O95977; S1P4-expressing cell line, agonist reporter assay; activation, % at 4.98 µM; 0.35% of 220,000 active; AID 1509; in the data active means activation above about 11%;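 further: 0% = DMSO vehicle and 100% = reference agonist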
NPY Y1 blocker: NPY-Y1 (human) receptor antagonism | P25929 | 1% of 200,000 active | inhibition, % at 3.6 µM | HEK293-CNG Y1 cells, membrane potential fluorescence; NPY at EC95, then isoproterenol;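 active means inhibition above the campaign mean inhibition of all tested compounds plus 3 SD, cut at about 20% in these data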;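 further: 0% = DMSO wells given NPY plus isoproterenol and 100% = isoproterenol alone without NPY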
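Benchmarks – high control isoproterenol alone, low control NPY with isoproterenol · Material – HEK293 Y1/CNG channel cell line · Times – dye 3 h, compound 60 min room temperature, stimulation 45 min · Probe or stimulus – NPY (25 nM), isoproterenol (1 µM), Ro 20-1724 (25 µM) · Evaluation – % inhibition of NPY effect · Signal – fluorescence, membrane potential probe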
NPY2 pot ag: potentiators or agonists of human neuropeptide Y receptor Y2 | cells expressing NPY-Y2, potentiator/agonist read-out | P49146 | 0.45% of 220,000 active | activation, % at 3.6 µM; in the data active means activation above about 27%;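 further: cells stimulated with NPY near EC25 plus isoproterenol at EC100; 0% = vehicle plus submaximal agonist and 100% = vehicle plus saturating agonist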
NPY-Y1 pot conf: human NPY-Y1 potentiation or agonism, confirmation; 20% of 280 active; activation, % at 3.6 µM; cell-based NPY-Y1 potentiator/agonist assay; shares compounds with NPY-Y1 PAM-ag; AID 1546; in the data active means activation above about 45%;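 further: cells challenged with NPY at its EC10 plus isoproterenol stimulus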
NPY-Y2 counter: potentiates or activates NPY-Y2, counter-screen for NPY-Y1 hits. 20% of 280 active. AID 1649. HEK293-CNG cells, membrane-potential fluorescence (FLIPR), 1536-well. activation, % at 3.6 µM. shares compounds with NPY-Y1 PAM-ag
NPY-Y1 ag: counter-screen for NPY-Y1 potentiators: agonists of human NPY-Y1. shares compounds with NPY-Y1 PAM-ag. HEK293 Y1-CNGC, membrane potential fluorescence, agonist mode. activation, % at 3.6 µM. 50% of 280 active;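 active means percent activation above the mean of DMSO-only control wells plus 3 SD of those wells, cut at about 18% in these data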;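 further: cells challenged with isoproterenol plus Ro 20-1724 with no NPY in test wells; Y1 agonism lowers isoproterenol-driven cAMP and reduces probe fluorescence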
NPY-Y2 agonist: activates human NPY-Y2, counter-screen for NPY-Y1 hits. AID 1698. HEK293 Y2-CNGC, membrane potential fluorescence, agonist mode. shares compounds with NPY-Y1 PAM-ag. activation, % at 3.6 µM. 67% of 280 active;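 active means activation above the solvent-only control wells' mean plus 3 SD, cut at about 11% in these data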;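 further: 0% = DMSO with isoproterenol and 100% = 40 nM NPY maximal response; agonism lowers cAMP so well fluorescence drops in active wells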
CNGC counter: blocks cyclic nucleotide gated channel in NPY-Y1 counter-screen. shares compounds with NPY-Y1 PAM-ag. HEK293-CNG parental, isoproterenol cAMP, membrane potential fluorescence. inhibition, % at 3.6 µM. 42% of 280 active;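 active means inhibition above the mean of stimulated solvent-only control wells plus 3 SD, cut at about 22% in these data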;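 further: 0% = isoproterenol-stimulated DMSO wells and 100% = unstimulated DMSO wells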
NPY-Y2 pot conf: confirmation of human NPY-Y2 receptor potentiators or agonists | activation, % at 3.6 µM | 20% of 450 active | AID 1539 | shares compounds with NPY2 pot ag | cell-based NPY-Y2 potentiator/agonist assay
NPY-Y1 potentiator: NPY-Y1 potentiation or agonism as NPY-Y2 counter-screen. shares compounds with NPY2 pot ag. Y1 HEK293-CNG cells, membrane potential fluorescence. activation, % at 3.6 µM. 20% of 450 active. AID 1651; in the data active means activation above about 45%;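 further: cells stimulated with submaximal NPY then isoproterenol with phosphodiesterase inhibitor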
NPY-Y1 ag 2: human NPY-Y1 agonism as NPY-Y2 potentiator counter-screen; shares compounds with NPY2 pot ag; HEK293 Y1-CNGC, membrane potential fluorescence; activation, % at 3.6 µM; 37% of 450 active;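 active means activation above the mean of DMSO-only control wells plus 3 SD, cut at about 18% in these data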;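 further: cells stimulated with 1 µM isoproterenol plus the PDE inhibitor Ro 20-1724; 0% = isoproterenol with DMSO and no NPY and 100% = 40 nM NPY; Y1 agonists lower the membrane potential dye signal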
CNGC inh: cyclic nucleotide gated channel inhibition as counter-screen; 32% of 450 active; HEK293-CNG parental, isoproterenol cAMP, membrane potential fluorescence; AID 1703; shares compounds with NPY2 pot ag; inhibition, % at 3.6 µM;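 active means inhibition above the control-well mean plus 3 SD of those wells, cut at about 22% in these data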;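 further: 0% = DMSO with isoproterenol and 100% = DMSO without isoproterenol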
Y2 agonist ctr: NPY-Y2 agonism, counter-screen for Y2 potentiators. shares compounds with NPY2 pot ag. HEK293 Y2/CNGC cells, membrane potential fluorescence, agonist mode. activation, % at 3.6 µM. 56% of 450 active. AID 1710;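 active means activation above the mean of solvent-only control wells plus 3 SD, cut at about 10% in these data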;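 further: cells stimulated by isoproterenol with no NPY added so direct agonism is tested; 0% = DMSO with isoproterenol alone and 100% = NPY at EC100 plus isoproterenol; agonism lowers probe fluorescence through less cAMP and CNG channel opening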
S1P4 antag conf: human S1P4 antagonism, confirmation | shares compounds with S1P4 antag | S1P4-expressing cell line, antagonist mode, reporter read-out | inhibition, % at 4.98 µM | AID 1524 | 71% of 520 active; in the data active means inhibition above about 30%
S1P1 antag: blocks human S1P1, counter-screen for S1P4 antagonists | 37% of 520 active | shares compounds with S1P4 antag | inhibition, % at 4.98 µM | cell-based S1P1 antagonist counterscreen, inhibition; in the data active means inhibition above about 40%;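 further: receptor stimulated with S1P near its EC80; 0% = agonist stimulated wells and 100% = vehicle only wells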
Active calls of the source: *; . = no result shown. Unless noted, no stated cut-off is given here; in the data, active means activation above about 33%; inactive means the rest.

SMILES	NPY Y2 blocker	NPY-Y1 PAM-ag	S1P4 antag	S1P4 agonist	NPY Y1 blocker	NPY2 pot ag	NPY-Y1 pot conf	NPY-Y2 counter	NPY-Y1 ag	NPY-Y2 agonist	CNGC counter	NPY-Y2 pot conf	NPY-Y1 potentiator	NPY-Y1 ag 2	CNGC inh	Y2 agonist ctr	S1P4 antag conf	S1P1 antag
C[C@]12CCC(=O)C=C1CC[C@@H]1[C@@H]2[C@@H](O)C[C@@]2(C)[C@H]1CC[C@]2(O)C(=O)CO	1	2	-17	2	0	5	.	.	.	.	.	.	.	.	.	.	.	.
CCOC(=O)CCCCCN(Cc1ccccc1)S(=O)(=O)c1ccc([N+](=O)[O-])cc1	12	-16	0	-1	13	-11	.	.	.	.	.	.	.	.	.	.	.	.
O=C(Nc1ccccc1)Nc1cc(OCC(F)(F)F)cc(OCC(F)(F)F)c1	-2	46*	101*	-1	-4	24	36	30	11	25*	25*	.	.	.	.	.	112*	-6
CC(C)(C)C(=O)/C=c1\[nH]c(=O)/c(=C\c2ccccc2F)s1	.	-13	4	3	8	2	.	.	.	.	.	.	.	.	.	.	.	.
Cc1ccc(Cl)cc1NC(=O)c1cc2ccccc2cc1O	.	37	1	-2	.	45*	.	.	.	.	.	8	15	-5	20	19*	.	.
O=C(O)C1CC1C(=O)Nc1cc(F)ccc1F (configuration not stated)	.	7	-18	2	-1	28*	.	.	.	.	.	-5	0	-1	0	-3	.	.
CCN(CC)S(=O)(=O)c1cc(NC(=O)Cn2ncc(Cl)c(Cl)c2=O)ccc1C	.	44*	60*	-1	.	32	36	19	22*	18*	27*	.	.	.	.	.	72*	46*
Cc1ccc2[nH]c(C)c(/C=N/Nc3nc4ccccc4s3)c2c1	-5	30	-12	1	-12	38*	.	.	.	.	.	42*	53*	31*	38*	39*	.	.
Cc1[nH]c2ccccc2c1CCN(Cc1cccs1)C(=S)Nc1ccccc1	.	23	-4	-2	0	28	.	.	.	.	.	.	.	.	.	.	.	.
Cc1c(/C=N/Nc2nc3ccccc3[nH]2)c2ccccc2n1C	.	56*	32*	-2	.	37	47*	41*	35*	43*	34*	.	.	.	.	.	108*	52*
COc1ccc(NS(=O)(=O)c2ccc(NC(=O)c3ccc(CN4CCOCC4)cc3)cc2)cc1	.	-4	8	0	6	24*	.	.	.	.	.	-8	-50	-31	-8	-5	.	.
COc1ccccc1-c1cc(C(F)(F)F)nc(S(=O)(=O)CCCC(=O)NCc2ccc(F)cc2)n1	.	-12	-1	-1	14	-14	.	.	.	.	.	.	.	.	.	.	.	.
